Screening results (PubChem BioAssay)
Most compounds without a hit are left out; they make up all but 12% or so of the library.
CHOP inh: inhibitors of CHOP induction in ER stress response. CHO-K1 CHOP-promoter luciferase, tunicamycin-induced, 15-18 h. inhibition, % at 10 µM. hit rate 3.8% among 220,000;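 active = compounds that reduced the stress-induced luciferase reporter signal by more than about 70% of percent inhibition, limit read from the data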
Dynein transport: dynein cargo transport inhibition; 3617.4 mouse cells, GR-EGFP nuclear translocation imaging; test concentration mostly 20 µM; stimulated with dexamethasone, 1 µM; active compounds read low; z-score, hits read low; hit rate 0.47% among 220,000; AID 1381;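 active = plate z-score of nuclear minus cytoplasmic receptor signal below a set negative limit, without overly bright fluorescence or cell loss, cut at about -3.5 in these data, passing the limit was not always enough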;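 note: z-score of nuclear minus cytoplasmic ring GR-EGFP intensity difference per well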
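Buffer or medium – tet-free medium with charcoal-stripped serum · Signal – automated 10x imaging of fixed Hoechst-stained cells · Also added – dexamethasone agonist, 1.0 µM final, for 30 min · Incubation – induction 48 h, compound 1 h, agonist 30 min · Read-out – GR-EGFP nuclear translocation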
Lmaj promast: Leishmania major promastigote growth inhibition; Leishmania major promastigotes, resazurin fluorescence viability; inhibition, % at 10 µM; hit rate 9% among 200,000; AID 1063; in the data active = inhibition above about 50%;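 note: promastigotes grown with compound for 44 hours at 28 °C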
Autophagy HCS: autophagy modulation, high-content screen; calls only at 10 µM (by protocol); AID 463193; MEF GFP-LC3 puncta imaging; test concentration mostly 10 µM; hit rate 0.98% among 190,000;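 active = percentage of spot-positive cells more than 3 SD above its plate mean, without a fluorescence outlier flag or 80% toxicity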
MT stabilize HCS: microtubule stabilization, imaging screen | hit rate 0.83% among 200,000 | HeLa tubulin immunostaining HCS, 24 h; share of cells brighter than vehicle mean+2SD | % tubulin-high responders, % at 10 µM;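 active = plate Z-score above 3 for both tubulin-high and condensed-nucleus cell shares, with cell loss under 80%, at 10 µM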;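 note: anti alpha tubulin signal scored within the nucleus-defined area of each cell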
bCat nuc transl: modulators of beta-catenin nuclear translocation; HeLa beta-catenin nuclear translocation, immunofluorescence imaging; nuclear translocation activity, % at 5 µM; hit rate 0.3% among 190,000;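 active = nuclear translocation activity above 50% at 5 µM, with a well cell count of 50 or more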;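 note: per-cell ratio of nuclear to cytoplasmic median beta-catenin stain intensity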
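Signal – beta-catenin immunofluorescence imaging with DAPI · Test system – human HeLa cell line · Dosing – 5 µM primary single dose, 0.1% DMSO, 0.02–20 µM confirmation series · Measure – % activation, nuclear-to-cytoplasmic median beta-catenin signal ratio per cell · Incubation – 24 h compound exposure at 37°C, 5% CO2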
Numbers stand for hits; - = inactive; . = no result given; + = active, no number.

SMILES	CHOP inh	Dynein transport	Lmaj promast	Autophagy HCS	MT stabilize HCS	bCat nuc transl
CCC(C)NCCCCOc1cc(C)cc(C(C)C)c1 (stereo not given)	-	-	91	-	-	-
Cc1cc(C)n2cc(CSc3ccccn3)nc2n1	-	-	-	+	-	-
O=C(NC1=NCCS1)c1cccc(S(=O)(=O)N2CCCCC2)c1	.	-	-	-	-	-
CCOc1ccc2nc(SCC(=O)Nc3ccc(S(=O)(=O)N4CCCC4)cc3)c(C)cc2c1	-	-	.	.	.	-
Nc1c2c(nc3ccc(Br)cc13)N(c1ccccc1)CC2	-	-	100	-	-	-
CC(=O)N(\C=C/C=C/C=C1\Sc2ccccc2C1=O)c1ccccc1	-	-	-	-	-	-
COC(=O)c1[nH]c2ccc(Br)cc2c1NC(=O)CN1CCN(C2CCCCC2)CC1	-	-	101	-	-	.
COc1ccc(C2C(C(=O)OC3CCCCC3)=C(C)Nc3nnnn32)c(OC)c1OC (stereo not given)	-	-	91.4	-	-	-
FC(F)(F)c1cnc(COc2cc(Cl)cc(Cl)c2)c(Cl)c1	-	-	.	.	.	-
Cc1cc(C(=O)Nc2c(C)nn(Cc3ccc(F)cc3)c2C)on1	81.2	-	-	-	-	.
Cc1ccc(-n2c(SCC(=O)N3Cc4ccccc4CC3C(=O)O)nnc2-c2cccnc2)c(C)c1 (stereo not given)	-	-	-	-	-	-
C=CCn1c(-c2cccnc2Cl)nc2ccccc21	-	-	-	-	-	-
CCCCOc1ccc(C(C)NC(=O)CCS(=O)(=O)Cc2ccccc2F)cc1 (stereo not given)	71	-	-	-	-	-
CCCS(=O)(=O)N1CCC(C(=O)N2CCN(Cc3ccccc3)CC2)CC1	-	-	-	-	-	-
CC(=O)Nc1nc2ccccc2n1Cc1ccccc1C	-	-	96.3	-	-	-
COC(=O)N1CCN(CCc2ccccc2)CC1	-	-	96.9	-	-	-
CC(C)C(c1nnnn1CC1CCCO1)N1CCN(Cc2ccc3c(c2)OCO3)CC1 (stereo not given)	-	-	83	-	-	-
Cc1c(C(=O)Nc2ccc(F)cc2)oc2ccc(S(=O)(=O)N3CCCC3)cc12	-	-	-	-	-	-
Cn1c(=O)c2c(SCCN3CCOCC3)nc(C3CCCC3)nc2n(C)c1=O	-	-	-	-	-	-
COc1ccc(N2C(N)=C(C#N)C(c3cccnc3)C3=C2CC(C)(C)CC3=O)cc1 (stereo not given)	-	-	-	-	50	-
Cc1cccc(Cn2c(=O)c3c(nc4n3CCCN4Cc3ccccc3)n(C)c2=O)c1	-	-	-	-	-	.
COc1cc2c(C#N)c(N3CCCC3)nc(N)c2c(N)n1	-	-	.	.	.	-
CCOC(Cn1c(-c2ccc(OC)cc2)nc2ccccc21)OCC	-	-	64	-	-	.
Cc1ccccc1NC(=O)c1cc(N)ccc1N1CCCCC1	-	-	-	-	-	-
Cc1ccccc1-n1c(SCC(=O)N/N=C/C=C/c2ccccc2[N+](=O)[O-])nc2ccccc2c1=O	-	-	60	-	-	-
SMILES	CHOP inh	Dynein transport	Lmaj promast	Autophagy HCS	MT stabilize HCS	bCat nuc transl
COc1ccccc1NC(=O)c1cc(C(=O)Nc2ccccc2OC)cc(N2C(=O)CCC2=O)c1	-	-	-	-	-	-
CCc1ccc2c(c1)C1(NN=C(c3ccc(C)cc3)S1)C(=O)N2 (stereo not given)	88	-	99	-	-	-
CC(C)(C)c1ccc(-c2csc(NC(=O)CN3C(=O)NC4(CCCCC4)C3=O)n2)cc1	-	-	99	-	-	-
Cc1ccc(C(=O)CN(C(=O)c2ccc(Cl)cc2)N2C(=O)CCC2=O)cc1	-	-	89	-	-	-
Cc1[nH]nc2c1C(c1cc(Br)cs1)C(C#N)=C(N)O2 (stereo not given)	-	-	99	-	-	-
COc1cc(OC)cc(C(=O)N[C@H](C(=O)Nc2nc3c(s2)CCCC3)C(C)C)c1	-	-	90	-	-	.
Cc1cc(C(=O)CSc2ncn[nH]2)c(C)n1-c1cccc(S(=O)(=O)N2CCOCC2)c1	-	-	59	-	-	-
O=C(Cc1ccc(Cl)c(Cl)c1)Nc1ccccc1N1CCOCC1	-	-	-	-	-	-
COCCN1CCN(Cc2cn(C)nc2-c2ccc(Oc3ccccc3)cc2)CC1	-	-	.	.	.	-
COc1ccc2oc(-c3ccccc3[N+](=O)[O-])cc(=O)c2c1	-	-	-	-	16	-
CCC(C)NCCCCOc1ccc(Br)cc1 (stereo not given)	-	-	94	-	-	-
CCN(CC)S(=O)(=O)c1ccc(Cl)c(C(=O)Nc2ccc(Cl)cc2[N+](=O)[O-])c1	79.3	-	85.0	-	-	.
CC(=O)C1=C(O)CC(c2ccccc2)CC1=NCCc1c(C)[nH]c2ccc(C)cc12 (stereo not given)	-	-	-	-	-	-
CCOC(=O)C1=C(N)OC2=C(C(=O)CC(C)(C)C2)C1C1CCCCC1 (stereo not given)	96.0	-	-	-	-	-
CCOC(=O)Cn1nnnc1C(CC)N(Cc1cccs1)Cc1cc2ccc(OC)cc2[nH]c1=O (stereo not given)	-	-	99	-	-	-
OCCNc1c2ccccc2nc2c(F)c(F)c(F)c(F)c12	-	-	-	-	-	56
Cc1ccc(C2NC(c3ccc(C)cc3)C(C)C(=NO)C2C)cc1 (stereo not given)	84.4	-	-	-	-	.
CCOc1ccc(CCNC(=O)COC(=O)c2ccc(OC)c(OC)c2OC)cc1OCC	-	-	65.7	-	-	-
O=C(CCOc1ccccc1F)N1CCN(c2ccccc2O)CC1	-	-	-	-	-	-
COC(=O)CSC1=C(C#N)C(c2ccsc2)CC(=O)N1 (stereo not given)	-	-	-	-	45	-
O=C1CC(c2ccccc2)CC2=C1C(c1ccccn1)Nc1ccccc1N2 (stereo not given)	-	-	-	-	-	-
OCC1(O)OC[C@@H](O)[C@H]1O (stereo not given in full)	-	-	.	.	.	-
CCOc1cc(Cl)c(S(=O)(=O)NCc2ccccn2)cc1Cl	-	-	99	-	-	-
CCOC(=O)N1CCc2c(sc(NC(=O)c3ccc(Cl)s3)c2C(N)=O)C1	-	-	82.0	-	-	-
O=C(Cn1cnc([N+](=O)[O-])n1)N/N=C/c1cccc(Cl)c1	-	-	63	-	-	-
O=[N+]([O-])c1cn(Cc2ccc(Cl)cc2)cn1	-	-	63.6	-	-	-
Cc1c(NC(=O)c2cc3ccccc3o2)c(=O)n(-c2ccccc2)n1C	-	-	-	-	-	-
COC1=C(Nc2ccc(OC)cc2)C(=O)c2ccccc2C1=O	-	-	69	-	-	-
Cc1ccc(C)c(N2CCN(C(=O)Nc3ccc4c(c3)N(C)C(=O)CS4)CC2)c1	-	-	50	-	-	-
